Test results published in ChEMBL document CHEMBL1127413, “Cephem sulfones as inactivators of human leukocyte elastase. 5. 7 alpha-Methoxy- and 7 alpha-chloro-1,1-dioxocephem 4-ketones” (J Med Chem, 1994).

Columns and labels:
[1] = Chemical stability (T1/2 at pH 7.4); format: physicochemical; conditions: buffer
Neutrophil elastase = biological target: T1, Neutrophil elastase (Homo sapiens, UniProt P08246); test: Inhibition constant (steady state) against Human Leukocyte Elastase (HLE)
T1 sequence (P08246 whole entry): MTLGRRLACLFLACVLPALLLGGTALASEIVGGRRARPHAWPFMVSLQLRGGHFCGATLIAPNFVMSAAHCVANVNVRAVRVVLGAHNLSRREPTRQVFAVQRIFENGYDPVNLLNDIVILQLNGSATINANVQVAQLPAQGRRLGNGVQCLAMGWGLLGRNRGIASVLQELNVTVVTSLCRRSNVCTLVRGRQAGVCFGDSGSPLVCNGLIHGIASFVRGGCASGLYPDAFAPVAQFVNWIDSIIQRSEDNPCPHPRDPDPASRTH
Method in brief: (§1)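 HLE from human sputum, active-site titrated with MeO-Suc-Ala-Ala-Pro-Val-CH2Cl; 1–3 nM active enzyme. […] Substrate and inhibitor concentrations varied to derive kon and Ki(ss).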

[2] = biological target: T2, Neutrophil elastase (Homo sapiens) (UniProt P08246); test: Tested for inhibition of Human Leukocyte Elastase (HLE) in living polymorphonuclear leukocytes; format: cell-based; design: scale not given: the % may be the effect or the level left
T2 sequence (whole entry): T1 sequence (P08246 whole entry)
Method in brief: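 Human PMNs from citrated venous blood, 5 × 10^6 cells/mL, exposed to inhibitor (10 μg per mL, in DMSO) for 15 min at 37 °C, then washed three times. Stimulated with cytochalasin B for 5 min, then fMLP for 15 min. Supernatant elastase assayed with N-acetyl-Ala-Ala-Pro-Ala-7-(4-methyl)coumarylamide, 6 h at 25 °C, fluorescence read; DMSO-only controls.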

[3] = biological target: T2, Neutrophil elastase (Homo sapiens); test: Tested for the rate constant against Human Leukocyte Elastase (HLE) inactivation; method in brief: as §1

| SMILES | half-life [1] [h] | Ki ss (Neutrophil elastase) [nM] | Activity [2] [%] | k on [3] [M⁻¹ s⁻¹] |
| --- | --- | --- | --- | --- |
| CO[C@H]1C(=O)N2C(C(=O)C(C)(C)C)=C(COC(C)=O)CS(=O)(=O)C12 (some centres not stated) | 14 | 11 | – | – |
| CO[C@H]1C(=O)N2C(C(=O)C(C)(C)C)=C(C)[C@@H](OC(C)=O)S(=O)(=O)C12 (some centres not stated) | 6.3 | 4 | – | – |
| CO[C@H]1C(=O)N2C(C(=O)C(C)(C)C)=C(COC(=O)c3ccccc3)[C@@H](OC(=O)c3ccccc3)S(=O)(=O)C12 (some centres not stated) | 1.2 | < 2 | – | – |
| COCC1=C(C(=O)C(C)(C)C)N2C(=O)[C@H](Cl)C2S(=O)(=O)C1 (some centres not stated) | 6.9 | 170 | – | – |
| CC1=C(C(=O)C(C)(C)C)N2C(=O)[C@H](Cl)C2S(=O)(=O)[C@@H]1Sc1nnnn1C (some centres not stated) | 3.2 | 300 | – | – |
| CO[C@H]1C(=O)N2C(C(=O)C(C)(C)C)=C(C)[C@@H](OC(=O)c3ccc(CSc4nc(=O)c(=O)[nH]n4C)cc3)S(=O)(=O)C12 (some centres not stated) | 7.5 | 2 | – | – |
| CC(=O)OCC1=C(C(=O)C(C)(C)C)N2C(=O)[C@H](Cl)C2S(=O)(=O)C1 (some centres not stated) | 3.9 | 4 | – | – |
| CO[C@H]1C(=O)N2C(C(=O)c3ccccc3)=C(C)[C@@H](Sc3nnnn3C)S(=O)(=O)C12 (some centres not stated) | 200 | 1400 | – | – |
| CO[C@H]1C(=O)N2C(C(=O)C(C)(C)C)=C(C)[C@@H](OC(=O)C(C)(C)C)S(=O)(=O)C12 (some centres not stated) | 54 | < 2 | – | – |
| CO[C@H]1C(=O)N2C(C(=O)C(C)(C)C)=C(C)[C@@H](Sc3nnnn3C)S(=O)(=O)C12 (some centres not stated) | 18 | 8 | – | – |
| CC(=O)OCC1=C(C(=O)c2ccccc2)N2C(=O)[C@H](Cl)C2S(=O)(=O)C1 (some centres not stated) | 1.5 | 12 | – | – |
| CO[C@H]1C(=O)N2C(C(=O)N3CCCC3)=C(CSc3nc(=O)c(=O)[nH]n3C)CS(=O)(=O)C12 (some centres not stated) | 25 | 75 | – | – |
| CO[C@H]1C(=O)N2C(C(=O)C(C)(C)C)=C(CSc3ccccn3)CS(=O)(=O)C12 (some centres not stated) | 28 | 12 | – | – |
| CC(=O)OCC1=C(C(=O)Cc2ccccc2)N2C(=O)[C@H](Cl)C2S(=O)(=O)C1 (some centres not stated) | 0.2 | 100 | – | – |
| Cn1nnnc1SCC1=C(C(=O)C(C)(C)C)N2C(=O)[C@H](Cl)C2S(=O)(=O)C1 (some centres not stated) | 3 | 7 | – | – |
| CO[C@H]1C(=O)N2C(C(=O)C(C)(C)C)=C(COC(C)=O)[C@@H](Sc3nnnn3C)S(=O)(=O)C12 (some centres not stated) | 10 | 6 | – | – |
| CC1=C(C(=O)C(C)(C)C)N2C(=O)[C@H](Cl)C2S(=O)(=O)C1 (some centres not stated) | 5.6 | 380 | – | – |
| CO[C@H]1C(=O)N2C(C(=O)C(C)(C)C)=C(CSc3nnnn3C)[C@@H](Sc3nnnn3C)S(=O)(=O)C12 (some centres not stated) | 31 | 93 | – | – |
| CO[C@H]1C(=O)N2C(C(=O)C(C)(C)C)=C(C)[C@@H](Sc3nnc(C)s3)S(=O)(=O)C12 (some centres not stated) | 27 | 12 | – | – |
| CO[C@H]1C(=O)N2C(C(=O)C(C)(C)C)=C(C)[C@@H](S(=O)(=O)c3ccccc3)S(=O)(=O)C12 (some centres not stated) | 10 | 20 | – | – |
| CC(=O)CCC1=C(COC(C)=O)CS(=O)(=O)C2[C@@H](Cl)C(=O)N12 (some centres not stated) | 10 | – | – | – |
| CO[C@H]1C(=O)N2C(C(=O)C(C)(C)C)=C(CSc3nnnn3C)CS(=O)(=O)C12 (some centres not stated) | 24 | 34 | – | – |

| SMILES | half-life [1] [h] | Ki ss (Neutrophil elastase) [nM] | Activity [2] [%] | k on [3] [M⁻¹ s⁻¹] |
| --- | --- | --- | --- | --- |
| CC(=O)OCC1=C(C(=O)C(C)(C)C)N2C(=O)[C@H](Cl)C2S(=O)(=O)[C@@H]1Sc1nnnn1C (some centres not stated) | 1.8 | 140 | – | – |
| CO[C@H]1C(=O)N2C(C(=O)C(C)(C)C)=C(C)[C@@H](Sc3ccccn3)S(=O)(=O)C12 (some centres not stated) | 24 | 10 | – | – |
| CO[C@H]1C(=O)N2C(C(=O)C(C)(C)C)=C(C)[C@@H](OC(=O)c3ccccc3)S(=O)(=O)C12 (some centres not stated) | 24 | < 2 | – | – |
| CC1=C(C(=O)c2ccccc2)N2C(=O)[C@H](Cl)C2S(=O)(=O)[C@@H]1Sc1nnnn1C (some centres not stated) | 4.1 | 270 | – | – |
| CO[C@H]1C(=O)N2C(C(=O)C(C)(C)C)=C(CSc3nc(=O)c(=O)[nH]n3C)CS(=O)(=O)C12 (some centres not stated) | 16 | 27 | – | – |
| CC1=C(C(=O)c2ccccc2)N2C(=O)[C@H](Cl)C2S(=O)(=O)C1 (some centres not stated) | 2.3 | 130 | – | – |
| CCC(=O)C1=C(COC(C)=O)CS(=O)(=O)C2[C@@H](Cl)C(=O)N12 (some centres not stated) | 1.1 | 11 | – | – |
| CO[C@H]1C(=O)N2C(C(=O)c3ccccc3)=C(CSc3nnnn3C)CS(=O)(=O)C12 (some centres not stated) | 17 | 110 | – | – |
| CO[C@H]1C(=O)N2C(C(=O)C(C)(C)C)=C(C)[C@@H](OC(=O)CCC(=O)c3ccccc3)S(=O)(=O)C12 (some centres not stated) | 13 | < 2 | – | – |
| CO[C@H]1C(=O)N2C(C(=O)OC(C)(C)C)=C(C)[C@@H](Sc3ccccn3)S(=O)(=O)C12 (some centres not stated) | 4.1 | 180 | – | – |
| CO[C@H]1C(=O)N2C(C(=O)C(C)(C)C)=C(C)[C@@H](OC(=O)c3ccc4ccccc4c3)S(=O)(=O)C12 (some centres not stated) | 33 | < 2 | – | – |
| CO[C@H]1C(=O)N2C(C(=O)C(C)(C)C)=C(C)[C@@H](Sc3nc(=O)c(=O)[nH]n3C)S(=O)(=O)C12 (some centres not stated) | 21 | 26 | – | – |
| CO[C@H]1C(=O)N2C(C(=O)SCC(NC(=O)OC(C)(C)C)C(=O)OC(c3ccccc3)c3ccccc3)=C(CSc3nnnn3C)CS(=O)(=O)[C@H]12 (some centres not stated) | – | – | 8 | – |
| CO[C@H]1C(=O)N2C(C(=O)OC(C)(C)C)=C(CSc3ccccn3)CS(=O)(=O)C12 (some centres not stated) | 5.1 | 100 | – | – |
| CO[C@H]1C(=O)N2C(C(=O)OC(C)(C)C)=C(CSc3nnnn3C)CS(=O)(=O)C12 (some centres not stated) | 3.8 | 13 | – | – |
| CO[C@H]1C(=O)N2C(C(=O)C(C)(C)C)=C(CSc3nnnn3C)[C@@H](OC(=O)c3ccccc3)S(=O)(=O)C12 (some centres not stated) | 0.7 | < 2 | – | – |
| CO[C@H]1C(=O)N2C(C(=O)C(C)(C)C)=C(C)[C@@H](OC=O)S(=O)(=O)C12 (some centres not stated) | < 0.5 | 600 | – | – |
| CO[C@H]1C(=O)N2C(C(=O)N3CCC[C@H]3C(=O)O)=C(COC(C)=O)CS(=O)(=O)C12 (some centres not stated) | 18 | 200 | – | 1800 |
| CO[C@H]1C(=O)N2C(C(=O)c3ccccc3)=C(C)CS(=O)(=O)C12 (some centres not stated) | 26 | 2700 | – | – |
| CO[C@H]1C(=O)N2C(C(=O)C(C)(C)C)=C(C)CS(=O)(=O)C12 (some centres not stated) | 106 | 1300 | – | – |
| CO[C@H]1C(=O)N2C(C(=O)c3ccccc3)=C(CSc3nnnn3C)[C@@H](Sc3nnnn3C)S(=O)(=O)C12 (some centres not stated) | 1400 | 55 | – | – |
| COC(=O)C1=C(COC(C)=O)CS(=O)(=O)C2[C@@H](Cl)C(=O)N12 (some centres not stated) | 0.9 | 12 | – | – |
